Measurements: PubChem BioAssay
Activity calls are given as the source filed them.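 How the source made its calls, unless noted: active means Her2 level under about 52% in both replicate screens, with viability over 70% of control (limit read from the data); inconclusive means Her2 under the limit in one screen only, or viability under 70%; inactive means Her2 level above the set limit.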

Columns and labels:
[1] = Her2 expression decrease, cell viability multiplex – SKBR3 breast tumor cells, AlphaScreen, ATP viability, primary screen (AID 461); conditions: SKBR3 Her2 protein level, 18-24 h, measured here: SKBR3 viability, ATP luminescence, at 10 µM;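 on Her2 level: lower value means less Her2 protein in the cells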;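 on viability: percent of carrier control wells set as 100% viability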
[2] = target: Receptor tyrosine-protein kinase erbB-2 (Homo sapiens) (UniProt P04626); assay: as above; conditions: 18-24 h, at 10 µM, stronger effect = lower value
Sequence of Receptor tyrosine-protein kinase erbB-2 (Homo sapiens) (P04626 whole entry, looked up): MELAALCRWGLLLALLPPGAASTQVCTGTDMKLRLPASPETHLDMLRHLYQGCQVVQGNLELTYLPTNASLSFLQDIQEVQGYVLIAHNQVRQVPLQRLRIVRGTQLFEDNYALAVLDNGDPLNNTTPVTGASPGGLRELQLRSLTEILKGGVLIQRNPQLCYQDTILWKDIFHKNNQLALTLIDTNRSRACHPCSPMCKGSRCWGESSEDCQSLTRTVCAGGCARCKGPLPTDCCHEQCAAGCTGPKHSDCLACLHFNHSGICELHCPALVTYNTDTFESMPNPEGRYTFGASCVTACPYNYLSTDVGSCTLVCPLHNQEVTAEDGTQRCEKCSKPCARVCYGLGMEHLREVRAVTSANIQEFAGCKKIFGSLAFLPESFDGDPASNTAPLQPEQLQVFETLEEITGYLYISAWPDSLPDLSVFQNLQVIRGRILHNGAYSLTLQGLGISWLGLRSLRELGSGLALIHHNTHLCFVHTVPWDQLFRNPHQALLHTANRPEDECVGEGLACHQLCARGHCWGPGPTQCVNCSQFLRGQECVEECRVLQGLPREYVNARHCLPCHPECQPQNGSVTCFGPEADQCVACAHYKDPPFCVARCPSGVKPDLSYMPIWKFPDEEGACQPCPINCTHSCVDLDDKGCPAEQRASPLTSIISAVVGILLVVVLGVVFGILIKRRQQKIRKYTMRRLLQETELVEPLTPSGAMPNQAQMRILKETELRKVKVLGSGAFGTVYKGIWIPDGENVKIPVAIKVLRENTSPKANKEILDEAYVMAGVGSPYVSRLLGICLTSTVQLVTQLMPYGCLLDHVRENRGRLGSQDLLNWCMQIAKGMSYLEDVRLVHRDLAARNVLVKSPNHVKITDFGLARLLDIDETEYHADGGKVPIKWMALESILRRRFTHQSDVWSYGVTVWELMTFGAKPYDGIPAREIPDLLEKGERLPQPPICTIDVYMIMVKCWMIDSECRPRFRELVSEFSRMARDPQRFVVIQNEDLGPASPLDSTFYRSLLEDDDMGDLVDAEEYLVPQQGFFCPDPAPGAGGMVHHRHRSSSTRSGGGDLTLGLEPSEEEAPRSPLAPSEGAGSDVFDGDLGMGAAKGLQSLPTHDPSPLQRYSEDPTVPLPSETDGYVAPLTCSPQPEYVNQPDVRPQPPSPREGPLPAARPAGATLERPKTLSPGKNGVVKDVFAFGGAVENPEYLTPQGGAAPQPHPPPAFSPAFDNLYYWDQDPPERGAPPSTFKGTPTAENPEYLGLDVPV

[3] = reduced viability of SK-BR-3 breast cancer cells – cell-based, 24 h, human, pilot screen (AID 572;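 active means viability at or below 10% of carrier control in both of two separate runs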;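 further: compound exposure lasted between 18 and 24 h rather than exactly 24 h; 100% = carrier-treated control wells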); conditions: SK-BR-3 viability, CellTiter-Glo luminescence, at 10 µM, stronger effect = lower value
[4] = HUVEC growth inhibition – cell-based, human, primary screen (AID 575;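 active means viability at or below 30% in both replicate assays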;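 further: 100% = median of untreated cell wells with 0.1% DMSO on each plate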); conditions: HUVEC proliferation, CellTiter-Glo luminescence, 72 h; at 10 µM; stronger effect = lower value
In short: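 System: primary human umbilical vein endothelial cells; Quantity: 1250 endothelial cells in each well; Buffer or medium: supplemented EBM, 2% fetal bovine serum; Doses: one dose, 10 µM final, 0.1% DMSO; Incubation: 72 h compound incubation; Technique: ATP-based CellTiter-Glo luminescent read; Evaluation: percent of median DMSO-control luminescence; Controls: vehicle and MePR control wells.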

[5] = H69AR cell proliferation blockers – human, duplicate replicates, primary screen (AID 580;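 active means viability at or under a set limit in both replicates, limit being median viability minus 3 SD, cut at about 48% in these data, passing the limit was not always enough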;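 further: 100% = mean luminescence of untreated wells and 0% = no signal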); conditions: H69AR lung tumor cells viability, ATP luminescence, 72 h; at 10 µM; stronger effect = lower value
[6] = MRP1 drug-resistance reversers in H69AR cells – cell-based, doxorubicin co-treatment, pilot screen (AID 601;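 active means viability loss from added drug above about 55%, and viability with drug at most 40%, in both replicates, limit read from the data, passing the limit was not always enough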); conditions: CellTiter-Glo, 72 h, at 10 µM; for differential viability (reversal): stronger effect = higher value
[7] = yeast transport mutant growth inhibition pilot in 384-well plates, post-Golgi transport modulator project (AID 636; in the data active means inhibition above about 31%); conditions: absorbance 615 nm, about 18 h, stronger effect = higher value
[8] = growth suppression of yeast trafficking mutant, preliminary HTS, modulators of trafficking downstream of Golgi apparatus project, 1536-format plate, OD 615 nm (AID 637; in the data active means inhibition above about 30%); conditions: yeast transport mutant growth, absorbance 615 nm, 18 h; stronger effect = higher value
[9] = H69AR cells + 2 uM doxorubicin, measured here: viability with 2 uM doxorubicin, stronger effect = lower value
[10] = H69AR cells, compound alone cytotoxicity

SMILES | viability [1] | Her2 level [2] | viability [3] | viability [4] | viability [5] | differential viability (reversal) ([6]; H69AR cells + 2 uM doxorubicin) | viability [6, 9] | viability [6, 10] | inhibition [7] | inhibition [8]
CN(Cc1cccs1)c1ncnc2sccc12 | 112% | 78.5% (inactive) | 112% (inactive) | 70.7% (inactive) | 92.4% (inactive) | -0.54% (inactive) | 93% | 92.4% | -4.87% (inactive) | 1.27% (inactive)
COc1ccc(-c2cc(C(F)(F)F)n3ncc(C(=O)NCC4CCCO4)c3n2)cc1 (stereo not given) | 84% | 116% (inactive) | 84% (inactive) | 78.9% (inactive) | 41.7% (active) | -5.95% (inactive) | 47.6% | 41.7% | -1.54% (inactive) | -3.67% (inactive)
CCNC(=O)COc1ccc(Br)cc1Cl | 96% | 91% (inactive) | 96% (inactive) | 92.1% (inactive) | 93.2% (inactive) | -4.36% (inactive) | 97.6% | 93.2% | -5% (inactive) | -1.9% (inactive)
O=C(CSc1nnnn1C1CCCCC1)N1CCc2ccccc21 | 91% | 82.5% (inactive) | 91% (inactive) | 60.9% (inactive) | 87.1% (inactive) | -3.15% (inactive) | 90.2% | 87.1% | -3.87% (inactive) | -2.79% (inactive)
Cc1cc(Nc2ccc(C(=O)O)cc2)n2nc(C)nc2n1 | 101% | 96.5% (inactive) | 101% (inactive) | 90.5% (inactive) | 109% (inactive) | 9.93% (inactive) | 99.2% | 109% | -4.67% (inactive) | 4.92% (inactive)
Cc1ccc(S(=O)(=O)C2(C(=O)Nc3nccs3)CC2)cc1 | 95% | 95% (inactive) | 95% (inactive) | 93.7% (inactive) | 101% (inactive) | 5.59% (inactive) | 95% | 101% | -2.44% (inactive) | -2.33% (inactive)
CNC(=O)CSc1nnc(-c2cc3c(C)nn(-c4ccccc4)c3s2)n1C | 112% | 112% (inactive) | 112% (inactive) | 99.2% (inactive) | 109% (inactive) | 22.3% (inactive) | 86.9% | 109% | -0.13% (inactive) | -2.54% (inactive)
Cc1cc(C)c(C#N)c(SCc2[nH]nc3c2C(c2ccccc2)C(C#N)=C(N)O3)n1 (stereo not given) | 93% | 80.5% (inactive) | 93% (inactive) | 85.3% (inactive) | 99.7% (inactive) | 4.6% (inactive) | 95.1% | 99.7% | -5.33% (inactive) | -4.03% (inactive)
COc1ccc(-c2cc3nc(C)c(CCC(=O)NCc4ccco4)c(C)n3n2)c(OC)c1 | 103% | 91% (inactive) | 103% (inactive) | 92.1% (inactive) | 85.8% (inactive) | -2.58% (inactive) | 88.4% | 85.8% | 0.53% (inactive) | 6.91% (inactive)
Cc1ccc(-n2c(=O)c3sccc3n(CC(=O)NCc3ccco3)c2=O)cc1 | 107% | 102% (inactive) | 107% (inactive) | 96.5% (inactive) | 99% (inactive) | 7.63% (inactive) | 91.4% | 99% | -5.53% (inactive) | -2.91% (inactive)
COc1ccc(-c2noc(CN(C(=O)C(C)(C)C)C(C)C)n2)cc1 | 96% | 102% (inactive) | 96% (inactive) | 102% (inactive) | 109% (inactive) | 17.6% (inactive) | 91.3% | 109% | -4.61% (inactive) | -6.83% (inactive)
CC(=O)c1cccc(NC(=O)N2CCCc3ccccc32)c1 | 105% | 104% (inactive) | 105% (inactive) | 95% (inactive) | 93.6% (inactive) | 2.88% (inactive) | 90.7% | 93.6% | -3.73% (inactive) | 3.93% (inactive)
CC(C)c1ccc(S(=O)(=O)N2CCN(CCC(=O)Nc3ccc(N(C)C)cc3)CC2)cc1 | 100% | 93% (inactive) | 100% (inactive) | 66.8% (inactive) | 60.6% (inactive) | 40.2% (inactive) | 20.4% | 60.6% | -3.29% (inactive) | -4.67% (inactive)
Cc1oc2nc(SCCCC(=O)NCCCO)nc(N)c2c1C | 91.5% | 85% (inactive) | 91.5% (inactive) | 103% (inactive) | 107% (inactive) | 7.75% (inactive) | 98.8% | 107% | -0.79% (inactive) | 4.75% (inactive)
CC(C)Oc1ccc(-c2nn(-c3ccccc3)cc2/C=c2\sc3ncnn3c2=O)cc1 | 84% | 106% (inactive) | 84% (inactive) | 71.5% (inactive) | 98.1% (inactive) | 8.19% (inactive) | 89.9% | 98.1% | 5.92% (inactive) | -1.82% (inactive)
Cc1c(C(=O)N2CCOCC2)oc2ccc(S(=O)(=O)N3CCCC3)cc12 | 95% | 109% (inactive) | 95% (inactive) | 94.3% (inactive) | 87.8% (inactive) | -6.14% (inactive) | 94% | 87.8% | -6.35% (inactive) | -4.59% (inactive)
COc1ccc(Cn2nnnc2C(c2cc3cc(C)cc(C)c3[nH]c2=O)N2CCOCC2)cc1 (stereo not given) | 108% | 94.5% (inactive) | 108% (inactive) | 117% (inactive) | 99.4% (inactive) | 11.9% (inactive) | 87.4% | 99.4% | -7.47% (inactive) | 0.32% (inactive)
CCOC(=O)CSc1ncnc2c1cnn2-c1ccc(C)cc1 | 103% | 88.5% (inactive) | 103% (inactive) | 75% (inactive) | 90.6% (inactive) | -0.755% (inactive) | 91.4% | 90.6% | -6.4% (inactive) | 0.33% (inactive)
O=C1C(Cl)=C(N2CCOCC2)C(=O)N1CCc1ccccc1 | 104% | 84% (inactive) | 104% (inactive) | 89.3% (inactive) | 71.3% (inactive) | 0.02% (inactive) | 71.3% | 71.3% | -6.27% (inactive) | -1.11% (inactive)
O=C1C(c2ccncc2)=C(O)c2ccccc21 | 100% | 87% (inactive) | 100% (inactive) | 73.6% (inactive) | 82.2% (inactive) | -3.63% (inactive) | 85.9% | 82.2% | -1.05% (inactive) | 12.7% (inactive)
